Data taken from ChEMBL document CHEMBL2203229, “Structure Activity Relationship Study of the Cleistriosides and Cleistetrosides for Antibacterial/Anticancer Activity” (ACS Med Chem Lett, 2012).
≈ marks a conversion by molar mass, not a printed value. Calls of active or inactive are those of the source. The rule behind the calls is not given here.

Experiments:
SR = test: Growth inhibition of human SR cells at 10 uM after 48 hrs by sulforhodamine B assay; type: functional, cell-based
Escherichia coli [1] = test: Antibacterial activity against Escherichia coli K-12 BAS901 harboring genetically modified imp-4213, zab4292::Tn5 assessed as growth inhibition after 16 hrs by broth dilution method; type: functional; settings: K-12 BAS901, 16 h
Method in brief: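 Kanamycin-resistant strain grown overnight in LB with kanamycin 50 µg/mL, diluted 10-fold, then shaken at 37 °C for 45 min–1 h (~10⁸ CFU/mL). Diluted ~1000-fold to 10⁵ CFU/mL in LB. DMSO stocks (20 mM) prepared as 4X working solutions in LB. Seven 1:2 serial dilutions mixed with equal-volume inoculum. OD600 read with shaking.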

OVCAR-3 = test: Growth inhibition of human OVCAR3 cells at 10 uM after 48 hrs by sulforhodamine B assay; type: functional, cell-based
[2] = Antibacterial activity against Bacillus subtilis JH642 containing trpC2 pheA1 assessed as growth inhibition after 16 hrs by broth dilution method; type: functional, Bacillus subtilis subsp. subtilis str. JH642
Method in brief: (§1)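 Strains grown overnight in LB, diluted 10-fold, shaken at 37 °C for 45 min–1 h (~10⁸ CFU/mL), then diluted ~1000-fold to ~10⁵ CFU/mL. Broth dilution in LB: 20 mM DMSO stocks, 1:2 serial dilutions giving seven concentrations, inoculum added 1:1. OD600 read with shaking.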

PC-3 = test: Growth inhibition of human PC3 cells at 10 uM after 48 hrs by sulforhodamine B assay; type: functional, cell-based
MCF7 = test: Growth inhibition of human MCF7 cells at 10 uM after 48 hrs by sulforhodamine B assay; type: functional, cell-based
Escherichia coli [3] = test: Antibacterial activity against Escherichia coli K-12 MG1655 assessed as growth inhibition after 16 hrs by broth dilution method; type: functional; settings: K-12 substr. MG1655, 16 h; method in brief: as §1
SK-MEL-5 = test: Growth inhibition of human SK-MEL-5 cells at 10 uM after 48 hrs by sulforhodamine B assay; type: functional, cell-based
MDA-MB-435 = test: Growth inhibition of human MDA-MB-435 cells at 10 uM after 48 hrs by sulforhodamine B assay; type: functional, cell-based
RPMI-8226 = test: Growth inhibition of human RPMI8226 cells at 10 uM after 48 hrs by sulforhodamine B assay; type: functional, cell-based
NCI/ADR-RES = test: Growth inhibition of human NCI-ADR-RES cells at 10 uM after 48 hrs by sulforhodamine B assay; type: functional, cell-based
A549 = test: Growth inhibition of human A549 cells at 10 uM after 48 hrs by sulforhodamine B assay; type: functional, cell-based
CAKI-1 = test: Growth inhibition of human CAKI-1 cells at 10 uM after 48 hrs by sulforhodamine B assay; type: functional, cell-based
BT-549 = test: Growth inhibition of human BT549 cells at 10 uM after 48 hrs by sulforhodamine B assay; type: functional, cell-based
NCI-H460 [4] = test: Growth inhibition of human NCI-H460 cells at 10 uM after 48 hrs by sulforhodamine B assay; type: functional, cell-based
HT-29 = test: Growth inhibition of human HT-29 cells at 10 uM after 48 hrs by sulforhodamine B assay; type: functional, cell-based
HCT-15 = test: Growth inhibition of human HCT15 cells at 10 uM after 48 hrs by sulforhodamine B assay; type: functional, cell-based
SNB-75 = test: Growth inhibition of human SNB75 cells at 10 uM after 48 hrs by sulforhodamine B assay; type: functional, cell-based
SF-539 = test: Growth inhibition of human SF539 cells at 10 uM after 48 hrs by sulforhodamine B assay; type: functional, cell-based
A498 = test: Growth inhibition of human A498 cells at 10 uM after 48 hrs by sulforhodamine B assay; type: functional, cell-based
DU-145 = test: Growth inhibition of human DU145 cells at 10 uM after 48 hrs by sulforhodamine B assay; type: functional, cell-based
NCI-H460 [5] = test: Cytotoxicity against human NCI-H460 cells assessed as inhibition of cell viability by MTT assay; type: functional, cell-based
Method in brief: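 NCI-H460 cells in RPMI 1640 with 10% FBS and 2 mM glutamine at 37 °C, 5% CO₂. Seeded at 10,000 cells/well for 12 h, then dosed in 1% FBS medium (DMSO below 0.1% final). MTT (10 µL of 5 mg/mL) for 4 h, formazan dissolved in DMSO for 45 min, absorbance at 562 nm. Triplicate wells, at least three runs (N = 9).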

| Structure (SMILES) | growth inhibition (GI) (SR) | MIC (Escherichia coli [1]) [µM] | growth inhibition (GI) (OVCAR-3) | MIC [2] [µM] | growth inhibition (GI) (PC-3) | growth inhibition (GI) (MCF7) | MIC (Escherichia coli [3]) [µM] | growth inhibition (GI) (SK-MEL-5) | growth inhibition (GI) (MDA-MB-435) | growth inhibition (GI) (RPMI-8226) | growth inhibition (GI) (NCI/ADR-RES) | growth inhibition (GI) (A549) | growth inhibition (GI) (CAKI-1) | growth inhibition (GI) (BT-549) | growth inhibition (GI) (NCI-H460 [4]) | growth inhibition (GI) (HT-29) | growth inhibition (GI) (HCT-15) | growth inhibition (GI) (SNB-75) | growth inhibition (GI) (SF-539) | growth inhibition (GI) (A498) | also measured |
| --- | --- | --- | --- | --- | --- | --- | --- | --- | --- | --- | --- | --- | --- | --- | --- | --- | --- | --- | --- | --- | --- |
| CCCCCCCCCCCCO[C@@H]1O[C@@H](C)[C@H](O[C@@H]2O[C@@H](C)[C@H](OC(C)=O)[C@@H](O[C@@H]3O[C@@H](C)[C@H](O)[C@@H](O[C@@H]4O[C@@H](C)[C@H](OC(C)=O)[C@@H](O)[C@H]4O)[C@H]3OC(C)=O)[C@H]2O)[C@@H](O)[C@H]1O | inactive | 16 (≈ 14.4 µg/mL) | inactive | 8 (≈ 7.18 µg/mL) | inactive | inactive | > 64 | inactive | inactive | inactive | inactive | inactive | inactive | inactive | inactive | inactive | inactive | inactive | inactive | inactive | growth inhibition (GI) (DU-145): inactive; IC50 (NCI-H460 [5]): 16.5 µM |
| CCCCCCCCCCCCO[C@@H]1O[C@@H](C)[C@H](O[C@@H]2O[C@@H](C)[C@H](OC(C)=O)[C@@H](O[C@@H]3O[C@@H](C)[C@H](O)[C@@H](O[C@@H]4O[C@@H](C)[C@H](O)[C@@H](O)[C@H]4O)[C@H]3OC(C)=O)[C@H]2O)[C@@H](O)[C@H]1O | inactive | 16 (≈ 13.7 µg/mL) | inactive | 8 (≈ 6.84 µg/mL) | inactive | inactive | > 64 | inactive | inactive | inactive | inactive | inactive | inactive | inactive | inactive | inactive | inactive | inactive | inactive | inactive | growth inhibition (GI) (DU-145): inactive; IC50 (NCI-H460 [5]): 15.4 µM |
| CCCCCCCCCCCCO[C@@H]1O[C@@H](C)[C@H](O[C@@H]2O[C@@H](C)[C@H](OC(C)=O)[C@@H](O[C@@H]3O[C@@H](C)[C@H](OC(C)=O)[C@@H](O[C@@H]4O[C@@H](C)[C@H](O)[C@@H](O)[C@H]4O)[C@H]3OC(C)=O)[C@H]2O)[C@@H](O)[C@H]1O | inactive | > 64 | inactive | 8 (≈ 7.18 µg/mL) | inactive | inactive | > 64 | inactive | inactive | inactive | inactive | inactive | inactive | inactive | inactive | inactive | inactive | inactive | inactive | inactive | growth inhibition (GI) (DU-145): inactive; IC50 (NCI-H460 [5]): 12.2 µM |
